Reference: paper PMC11909274 (Nature Communications, 2025)
Blank lines part the entries; values can stand above or below the molecule they belong to.

Legend:
[1] = system: CHP-212-R(mix) and resistant monoclonal sublines R1-R6 (heterozygous USP7 V517F); experiment: Cell viability assay; details: for sensitivity of the resistant cells to other agents: SRB, 3 days exposure (Fig. 1d)
[2] = system: CHP-212.V517F.KI#1 and CHP-212.V517F.KI#2 cells; experiment: Cell viability assay; type: cell-based, human; details: CHP-212 V517F knock-in vs WT
[3] = system: USP4, USP8, USP9X, USP12, USP15, and USP34; details: cited from earlier work
V517A^CD = V517A^CD (Homo sapiens, UniProt Q93009, V517A); experiment: Isothermal titration calorimetry; type: binding; details: ITC
In short: (§1)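 His-tagged USP7 catalytic-domain mutants were expressed from pET28 in E. coli BL21(DE3), induced with 0.5 mM IPTG overnight at 17 °C, then purified by Ni–NTA and desalting. Protein was titrated with test compound on a MicroCal PEAQ-ITC at 25 °C, using an initial 0.5 μL injection then 20 injections of 2 μL. Kd came from a single-site binding model fit.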

V517G^CD = V517G^CD (Homo sapiens, UniProt Q93009, V517G); experiment: Isothermal titration calorimetry; type: binding; details: ITC, USP7_V517G^CD
In short: as §1

V517F^CD = V517F^CD (Homo sapiens, UniProt Q93009, V517F); experiment: Isothermal titration calorimetry; type: binding; details: ITC, compared to the control groups (WT)
[4] = system: c-caspase-3, c-caspase-7, c-PARP, p53, p21, Rad18, DNMT1, UHRF1 in CHP-212 resistant variants; type: cell-based, human; details: resistant variants relative to the parent cells, 48 h, Western blotting
In short: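 CHP-212 parental and resistant cells were treated with test compound, 48 h for caspase-3/-7, cleaved caspases and PARP1, or 24 h for p53, p21, Rad18, DNMT1 and UHRF1. Lysis was in SDS buffer (50 mM Tris-HCl pH 6.8, 2% SDS, 100 mM DTT) with 15 min boiling, followed by SDS-PAGE on 7.5–12.5% gels. Primary antibodies were used at 1:1000 with HRP secondaries. Blots were repeated three times.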

[5] = system: LNCaP V517F.KI#1 and V517F.KI#2 cells; experiment: Cell viability assay; type: cell-based, human; details: LNCaP.V517F.KI vs WT
USP7_V517F^CD = USP7_V517F^CD (Homo sapiens, UniProt Q93009, V517F); experiment: Ub-AMC in vitro enzyme assay; type: biochemical; details: 50 nM USP7_V517F^CD, up to 0.5 μM USP7-797 or 1 μM FT671
V517Y^CD = V517Y^CD (Homo sapiens, UniProt Q93009, V517Y); experiment: Isothermal titration calorimetry; type: binding; details: ITC, USP7_V517Y^CD
In short: as §1

CHP-212 R(mix) cells = experiment: Cell cycle distribution by flow cytometry; type: cell-based, human; details: 24 h treatment
V517I^CD = V517I^CD (Homo sapiens, UniProt Q93009, V517I); experiment: Isothermal titration calorimetry; type: binding; details: ITC
In short: as §1

Capan-1.V517F.OE cells = details: Capan-1.V517F.OE vs WT.OE

Sequence of V517Y^CD (Q93009 208-560 V517Y): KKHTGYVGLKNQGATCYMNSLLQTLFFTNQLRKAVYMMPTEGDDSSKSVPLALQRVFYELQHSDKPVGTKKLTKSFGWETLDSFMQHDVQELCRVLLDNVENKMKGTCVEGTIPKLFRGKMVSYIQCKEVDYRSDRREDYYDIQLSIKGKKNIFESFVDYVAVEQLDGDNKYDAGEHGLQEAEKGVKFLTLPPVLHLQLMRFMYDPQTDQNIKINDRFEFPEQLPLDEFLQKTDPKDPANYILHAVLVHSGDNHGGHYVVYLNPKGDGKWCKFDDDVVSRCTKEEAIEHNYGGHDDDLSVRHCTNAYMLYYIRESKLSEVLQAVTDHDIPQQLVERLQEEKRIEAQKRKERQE
Sequence of V517G^CD (Q93009 208-560 V517G): as the sequence (Q93009 208-560 V517Y) above, with Y310G counted along it
Sequence of V517I^CD (Q93009 208-560 V517I): as the sequence (Q93009 208-560 V517Y) above, with Y310I counted along it
Sequence of V517A^CD (Q93009 208-560 V517A): as the sequence (Q93009 208-560 V517Y) above, with Y310A counted along it
Sequence of USP7_V517F^CD (Q93009 208-560 V517F): as the sequence (Q93009 208-560 V517Y) above, with Y310F counted along it
Sequence of V517F^CD (Q93009 208-560 V517F): as the sequence (Q93009 208-560 V517Y) above, with Y310F counted along it

SMILES: NS(=O)(=O)OC[C@@H]1C[C@@H](n2ccc3c(N[C@H]4CCc5ccccc54)ncnc32)C[C@@H]1O [MLN4924]
sensitivity of the resistant cells to other agents [1]: maintained sensitivity

affinity compared to wild-type USP7 (V517A^CD): remain essentially unchanged | affinity compared to wild-type USP7 (V517G^CD): remain essentially unchanged | fold decreased binding affinity of USP7_V517F (V517F^CD): 67 fold | inhibition of V517F enzyme activity (USP7_V517F^CD): failed to inhibit | affinity compared to wild-type USP7 (V517Y^CD): decreases significantly | affinity compared to wild-type USP7 (V517I^CD): remain essentially unchanged | fold higher IC50 (Capan-1.V517F.OE cells): 48 fold
SMILES: O=C(C[C@@H](C(F)F)n1ccc(F)n1)N1CCC(O)(Cn2cnc3c(cnn3-c3ccc(F)cc3)c2=O)CC1 [FT671]
sensitivity reduction [2]: 88–106 fold | response of other USP family members to FT671 [3]: resistant | fold reduction in sensitivity / higher IC50 than parental cells ([1]; resistant sublines vs parental CHP-212 cells): 83–213 fold | activation of apoptosis-related proteins (c-caspase-3, c-caspase-7, c-PARP) [4]: reduced activation | sensitivity reduction [5]: 121- to 146 fold | cell-cycle distribution of resistant variants (CHP-212 R(mix) cells): not profoundly altered

SMILES: CC(C)C[C@H](NC(=O)[C@H](Cc1ccccc1)NC(=O)c1cnccn1)B(O)O [bortezomib]
sensitivity of the resistant cells to other agents [1]: maintained sensitivity

SMILES: COc1cccc2c1C(=O)c1c(O)c3c(c(O)c1C2=O)C[C@@](O)(C(=O)CO)C[C@@H]3O[C@H]1C[C@H](N)[C@H](O)[C@H](C)O1 [Adriamycin]
sensitivity of the resistant cells to other agents [1]: maintained sensitivity

SMILES: CC[C@]1(O)C[C@H]2CN(CCc3c([nH]c4ccccc34)[C@@](C(=O)OC)(c3cc4c(cc3OC)N(C=O)[C@H]3[C@@](O)(C(=O)OC)[C@H](OC(C)=O)[C@]5(CC)C=CCN6CC[C@]43[C@@H]65)C2)C1 [VCR]
sensitivity of the resistant cells to other agents [1]: maintained sensitivity

SMILES: CC(=O)O[C@H]1C(=O)[C@@]2(C)[C@H]([C@H](OC(=O)c3ccccc3)[C@]3(O)C[C@H](OC(=O)[C@H](O)[C@@H](NC(=O)c4ccccc4)c4ccccc4)C(C)=C1C3(C)C)[C@]1(OC(C)=O)CO[C@@H]1C[C@@H]2O [Taxol]
sensitivity of the resistant cells to other agents [1]: maintained sensitivity

SMILES: COc1ncnc(C2CC2)c1-c1ncc2cnn(Cc3ccc(-c4nc(C(F)(F)F)cn4C(C)C)cc3)c2n1 [KSQ4279]
sensitivity of the resistant cells to other agents [1]: maintained sensitivity
